# Assay results taken from ChEMBL document CHEMBL2331384, “Synthesis, crystal structure and antibacterial activity of new highly functionalized ionic compounds based on the imidazole nucleus” (2013).
# Activity calls are given as the source filed them. The rule behind the calls is not given here.
# Experiments:
# Escherichia coli [1] = experiment: Antimicrobial activity against Escherichia coli ATTC-25922 at 200 ug after overnight incubation by disk-diffusion method; assay type: functional; settings: for zone of inhibition at 200 µg/disc: read-out: DIZ
# How it was run: (§1)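 Bacterial suspension spread over a Mueller–Hinton agar surface. 6 mm paper disks each loaded with 200 µg of compound dissolved in DMSO were placed on the agar. Plates were incubated overnight at 37 °C, and inhibition zone diameters were measured with a ruler in mm.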
# Staphylococcus aureus [2] = experiment: Antimicrobial activity against Staphylococcus aureus ATTC-25923 after 1 day by agar dilution method; assay type: functional; settings: ATTC-25923, 24 h
# How it was run: (§2)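 Inoculum was an overnight broth culture diluted to about 10^6 cell/mL. MIC (µg/mL) was determined by a standardized agar dilution technique after 1 day of exposure.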
# Pseudomonas aeruginosa [3] = experiment: Antimicrobial activity against Pseudomonas aeruginosa ATCC 27853 at 200 ug after overnight incubation by disk-diffusion method; assay type: functional; settings: for zone of inhibition at 200 µg/disc: read-out: DIZ; how it was run: as §1
# Salmonella typhimurium [4] = experiment: Antimicrobial activity against Salmonella typhimurium ATCC 07095 after 1 day by agar dilution method; assay type: functional, Salmonella enterica subsp. enterica serovar Typhimurium; settings: Salmonella enterica, ATCC 07095, 24 h; how it was run: as §2
# Escherichia coli [5] = experiment: Antimicrobial activity against Escherichia coli ATTC-25922 after 1 day by agar dilution method; assay type: functional; settings: ATTC-25922, 24 h; how it was run: as §2
# Pseudomonas aeruginosa [6] = experiment: Antimicrobial activity against Pseudomonas aeruginosa ATCC 27853 after 1 day by agar dilution method; assay type: functional; settings: ATCC 27853, 24 h; how it was run: as §2
# Staphylococcus aureus [7] = experiment: Antimicrobial activity against Staphylococcus aureus ATTC-25923 at 200 ug after overnight incubation by disk-diffusion method; assay type: functional; settings: for zone of inhibition at 200 µg/disc: read-out: DIZ; how it was run: as §1
# Salmonella typhimurium [8] = experiment: Antimicrobial activity against Salmonella typhimurium ATCC 07095 at 200 ug after overnight incubation by disk-diffusion method; assay type: functional, Salmonella enterica subsp. enterica serovar Typhimurium; settings: for zone of inhibition at 200 µg/disc: Salmonella enterica, read-out: DIZ; for diameter of the inhibition zone (DIZ): Salmonella enterica subsp. enterica serovar Typhimurium; how it was run: as §1
# Staphylococcus aureus [9] = experiment: Antimicrobial activity against Staphylococcus aureus ATTC-25923 at 100 ug after overnight incubation by disk-diffusion method; assay type: functional, organism-based
# Salmonella typhimurium [10] = experiment: Antimicrobial activity against Salmonella typhimurium ATCC 07095 at 100 ug after overnight incubation by disk-diffusion method; assay type: functional, organism-based; settings: Salmonella enterica subsp. enterica serovar Typhimurium
# Escherichia coli [11] = experiment: Antimicrobial activity against Escherichia coli ATTC-25922 at 100 ug after overnight incubation by disk-diffusion method; assay type: functional, organism-based
Compound,MIC (Staphylococcus aureus [2]) [µg/mL],MIC (Salmonella typhimurium [4]) [µg/mL],MIC (Escherichia coli [5]) [µg/mL],MIC (Pseudomonas aeruginosa [6]) [µg/mL],zone of inhibition at 200 µg/disc (Escherichia coli [1]) [mm],zone of inhibition at 200 µg/disc (Pseudomonas aeruginosa [3]) [mm],zone of inhibition at 200 µg/disc (Staphylococcus aureus [7]) [mm],zone of inhibition at 200 µg/disc (Salmonella typhimurium [8]) [mm],diameter of the inhibition zone (DIZ) (Escherichia coli [1]),diameter of the inhibition zone (DIZ) (Staphylococcus aureus [7]),diameter of the inhibition zone (DIZ) (Salmonella typhimurium [8]),diameter of the inhibition zone (DIZ) (Pseudomonas aeruginosa [3]),zone of inhibition (Staphylococcus aureus [9]) [mm],zone of inhibition (Salmonella typhimurium [10]) [mm],zone of inhibition (Escherichia coli [11]) [mm]
CCOC(=O)C[n+]1c(Br)c(Br)n(C)c1-c1ccccc1.[Br-],> 250,25,50,25,,7,9,7,inactive,,,,,,
Cc1n(C)c([N+](=O)[O-])c[n+]1CC(=O)c1ccccc1.[Br-],> 250,50,50,> 250,9,10,9,7,,,,,,,
CCOC(=O)C[n+]1c(Br)c(Br)n(C)c1CO.[Br-],> 250,> 250,150,25,7,7,,,,inactive,inactive,,,,
Cc1n(C)c(Br)c(Br)[n+]1CC(=O)c1ccccc1.[Br-],> 250,> 250,12.5,150,9,9,7,7,,,,,,,
CCOC(=O)C[n+]1c(I)c(I)n(C)c1C.[Br-],> 250,> 250,25,25,,9,,,inactive,inactive,inactive,,,,
Cn1c(Br)c(Br)[n+](CC(=O)c2ccccc2)c1CO.[Br-],> 250,> 250,25,50,7,9,7,,,,inactive,,,,
SPIRAMYCIN,,,,,,,,,,,,,22,9,9

# Further lines, with some results ahead:
MIC (Staphylococcus aureus [2]) [µg/mL],MIC (Salmonella typhimurium [4]) [µg/mL],MIC (Escherichia coli [5]) [µg/mL],MIC (Pseudomonas aeruginosa [6]) [µg/mL],Compound,zone of inhibition at 200 µg/disc (Escherichia coli [1]) [mm],zone of inhibition at 200 µg/disc (Pseudomonas aeruginosa [3]) [mm],zone of inhibition at 200 µg/disc (Staphylococcus aureus [7]) [mm],zone of inhibition at 200 µg/disc (Salmonella typhimurium [8]) [mm],diameter of the inhibition zone (DIZ) (Escherichia coli [1]),diameter of the inhibition zone (DIZ) (Staphylococcus aureus [7]),diameter of the inhibition zone (DIZ) (Salmonella typhimurium [8]),diameter of the inhibition zone (DIZ) (Pseudomonas aeruginosa [3]),zone of inhibition (Staphylococcus aureus [9]) [mm],zone of inhibition (Salmonella typhimurium [10]) [mm],zone of inhibition (Escherichia coli [11]) [mm]
> 250,25,12.5,12.5,Cc1n(C)c(I)c(I)[n+]1CC(=O)c1ccccc1.[Br-],9,9,15,8,,,,,,,
> 250,12.5,12.5,12.5,Cn1c[n+](CC(=O)c2ccccc2)cc1[N+](=O)[O-].[Br-],,9,,,inactive,inactive,inactive,,,,
250,150,50,50,Cn1c(Br)c(Br)[n+](CC(=O)c2ccccc2)c1-c1ccccc1.[Br-],9,8,12,7,,,,,,,
> 250,> 250,25,250,CCOC(=O)C[n+]1c(Br)c(Br)n(C)c1C.[Br-],,,10,,inactive,,inactive,inactive,,,
250,12.5,25,25,Cn1c[n+](CC(=O)c2ccccc2)c(I)c1I.[Br-],12,8,15,9,,,,,,,
250,50,6.2,6.2,CCOC(=O)C[n+]1cn(C)c(I)c1I.[Br-],,9,,,inactive,inactive,inactive,,,,
